The record followed here is ChEMBL document CHEMBL1130323, “Synthesis and anti-HIV activity of novel N-1 side chain-modified analogs of 1-[(2-hydroxyethoxy)methyl]-6-(phenylthio)thymine (HEPT)” (J Med Chem, 1997).

Some results are limits rather than exact numbers.

For one experiment, the system named is MT4. In words: Effective concentration required to achieve 50% inhibition of HIV-1 multiplication in human T-4 lymphoblastoid cell line MT-4 IIIB. Format: functional, cell-based. The method in brief: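 MT-4 cells infected with 50 TCID50 of HIV-1 IIIB and allowed 30 min adsorption, then washed. Cells were cultured with graded compound concentrations for 5 days. Protection from virus-induced cytopathogenicity was read by MTT reduction to formazan (OD 540 nm). IC50 was taken from a median effect plot. Means of at least two separate experiments.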

Experiment [1] is described as follows: Concentration which reduces the cell viability by 50% (CEM-SS / MT-4). The conditions noted are these: Homo sapiens. The class given is functional. The method in brief:
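Cytotoxicity measured on uninfected CEM-SS or MT-4 cells by MTT assay in the same experiment as the antiviral test, with cells cultured with graded compound concentrations for 5 days. Formazan read as OD at 540 nm. CC50 is the concentration reducing viability by 50%, calculated from a median effect plot. Means of at least two separate experiments.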

The subject of a further experiment is CEM-SS. As to the kind of experiment: Effective concentration required to achieve 50% inhibition of HIV-1 multiplication in human T-4 lymphoblastoid cell line CEM-SS/LAI. Format: functional, cell-based. The method in brief: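 CEM-SS cells infected with 100 TCID50 of HIV-1 Lai and allowed 30 min adsorption, then free virus was washed off. Cells were cultured with graded compound concentrations for 5 days. Virus production was read as reverse transcriptase activity of virions in culture supernatants. IC50 was taken from a median effect plot. Means of at least two separate experiments.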

As for `Cc1c(Sc2ccccc2)n(COCCNC(=O)CCP(=O)(O)O)c(=O)[nH]c1=O`, the IC50 in the experiment on MT4 and with CEM-SS was more than 10 µM in each case. This compound also gave a CC50 in experiment [1] of more than 1 µM.

For `Cc1c(Sc2ccccc2)n(COCCNC(=O)CNCP(=O)(O)O)c(=O)[nH]c1=O`, the IC50 in the experiment with MT4 and with CEM-SS was more than 100 µM in each case. The same compound yielded a CC50 in experiment [1] of more than 1 µM.

In the case of `CCc1c(Sc2ccccc2)n(COCc2ccccc2)c(=O)[nH]c1=O`, the midpoint of inhibition in the experiment with MT4, the IC50, lay at 0.0059 µM.

For the compound `Cc1c(Sc2ccccc2)n(C/C=C/c2ccccc2)c(=O)[nH]c1=O`, the 50% inhibitory concentration (IC50) with MT4 was determined as 2.5 µM; with CEM-SS, 0.23 µM. In experiment [1], this compound showed a CC50 of more than 1 µM.

Regarding `Cc1c(Sc2ccccc2)n(C/C=C/c2cc3ccccc3o2)c(=O)[nH]c1=O`, the IC50 in the experiment with MT4 and in the experiment on CEM-SS was more than 1 µM each time. Also, the CC50 in experiment [1] was more than 1 µM.

As for `CCc1c(Sc2ccccc2)n(C/C=C/c2ccccc2)c(=O)[nH]c1=O`, the IC50 with MT4 was 0.19 µM; with CEM-SS, 0.016 µM. In experiment [1], this compound registered a CC50 of more than 1 µM.

Take `Cc1c(Sc2ccccc2)n(COCCI)c(=O)[nH]c1=O`: the IC50 in the experiment on MT4 was more than 10 µM; in the experiment with CEM-SS, 2.2 µM. Besides, in experiment [1], the CC50 was more than 1 µM.

Compound `CCc1c(Sc2cc(C)cc(C)c2)n(COCc2ccccc2)c(=O)[nH]c1=O` displayed an IC50 with MT4 of 0.0032 µM.

With `CCc1c(Sc2cc(C)cc(C)c2)n(C/C=C/c2cccs2)c(=O)[nH]c1=O`, the IC50 with MT4 came out at 0.04 µM; in the experiment with CEM-SS, 0.028 µM. Besides, in experiment [1], the CC50 was more than 1 µM.

Regarding `Cc1c(Sc2ccccc2)n(COCCNC(=O)CCCl)c(=O)[nH]c1=O`, the IC50 is 40 µM with MT4 and 11.4 µM in the experiment with CEM-SS. Further, the CC50 in experiment [1] was more than 1 µM.

`Cc1c(Sc2ccccc2)n(COCCN2CCOCC2)c(=O)[nH]c1=O`: the IC50 with MT4 and with CEM-SS was more than 100 µM throughout. The same compound returned a CC50 in experiment [1] of more than 1 µM.

For `Cc1c(Sc2ccccc2)n(C/C=C/C2CCCCC2)c(=O)[nH]c1=O`, the IC50 in the experiment with MT4 and in the experiment on CEM-SS was more than 1 µM throughout. This compound also displayed a half-maximal cytotoxic concentration (CC50) in experiment [1] of more than 1 µM.

For `Cc1c(Sc2ccccc2)n(C/C=C/c2cccs2)c(=O)[nH]c1=O`, the values for the IC50 in the experiment with MT4 and with CEM-SS were more than 1 µM and 0.14 µM, respectively. Moreover, in experiment [1], the CC50 was more than 1 µM.

As for `Cc1c(Sc2ccccc2)n(COCCN(C(=O)c2ccccc2)C(=O)c2ccccc2)c(=O)[nH]c1=O`, the IC50 in the experiment on MT4 and with CEM-SS was more than 1 µM in each case. In addition, the CC50 in experiment [1] is more than 1 µM.

In the case of `Cc1c(Sc2ccccc2)n(COCc2ccccc2)c(=O)[nH]c1=O`, the values for the IC50 in the experiment with MT4 and in the experiment with CEM-SS were 0.74 µM and 0.09 µM, respectively. The compound also registered a CC50 in experiment [1] of more than 1 µM.

Take `CCc1c(Sc2ccccc2)n(C/C=C/c2ccc([N+](=O)[O-])s2)c(=O)[nH]c1=O`: the IC50 in the experiment with MT4 is more than 1 µM; in the experiment on CEM-SS, 0.94 µM. Also, in experiment [1], the CC50 is more than 1 µM.

Turning to `Cc1c(Sc2ccccc2)n(COCCNC(=O)c2ccccc2)c(=O)[nH]c1=O`, the IC50 in the experiment with MT4 and in the experiment on CEM-SS was more than 10 µM each time. In experiment [1], this compound had a CC50 of more than 1 µM.

With `CCc1c(Sc2ccccc2)n(C/C=C/c2cccs2)c(=O)[nH]c1=O`, the IC50 with MT4 was found to be 0.08 µM; in the experiment on CEM-SS, 0.008 µM. In experiment [1], this compound came in with a CC50 of more than 1 µM.

`CCc1c(Sc2ccccc2)n(C/C=C/c2ccco2)c(=O)[nH]c1=O`: the IC50 amounted to 0.17 µM in the experiment on MT4 and 0.008 µM in the experiment with CEM-SS. The CC50 in experiment [1] was more than 1 µM.

Take `Cc1c(Sc2ccccc2)n(COCCN2CCNCC2)c(=O)[nH]c1=O`: the IC50 in the experiment with MT4 and in the experiment on CEM-SS was more than 10 µM throughout. The compound also had a CC50 in experiment [1] of more than 1 µM.

Regarding `Cc1c(Sc2ccccc2)n(COCCNc2ccccc2)c(=O)[nH]c1=O`, the IC50 in the experiment on MT4 came out at 1 µM; in the experiment with CEM-SS, 0.055 µM. For the same compound, in experiment [1], the CC50 was more than 1 µM.

The compound `Cc1c(Sc2ccccc2)n(COCCN)c(=O)[nH]c1=O` gave a CC50 in experiment [1] of more than 1 µM. Also, in the experiment with CEM-SS, the half-maximal inhibitory concentration (IC50) amounted to 31 µM.

With `Cc1c(Sc2ccccc2)n(C/C=C/c2ccc([N+](=O)[O-])s2)c(=O)[nH]c1=O`, the IC50 in the experiment with MT4 and in the experiment on CEM-SS was more than 1 µM each time. The compound further showed a CC50 in experiment [1] of more than 1 µM.

`Cc1c(Sc2ccccc2)n(COCCSc2ccccn2)c(=O)[nH]c1=O`: the IC50 in the experiment with MT4 was more than 1 µM; in the experiment with CEM-SS, 0.83 µM. Moreover, the CC50 in experiment [1] is more than 1 µM.

In experiment [1], `CCc1c(Sc2cc(C)cc(C)c2)n(C/C=C/c2ccccc2)c(=O)[nH]c1=O` showed a CC50 of more than 1 µM. In the experiment with CEM-SS, this compound came in with an IC50 of 0.031 µM.

`Cc1c(Sc2ccccc2)n(COCCN(CC#N)CC#N)c(=O)[nH]c1=O`: the IC50 with MT4 is more than 100 µM; in the experiment with CEM-SS, 27.5 µM. This compound showed a CC50 in experiment [1] of more than 1 µM.

Regarding `CCc1c(Sc2cc(C)cc(C)c2)n(C/C=C/c2ccco2)c(=O)[nH]c1=O`, the IC50 in the experiment with MT4 was 0.04 µM; in the experiment with CEM-SS it was 0.01 µM. Moreover, the CC50 in experiment [1] was more than 1 µM.

Take `Cc1c(Sc2ccccc2)n(C/C=C/c2ccco2)c(=O)[nH]c1=O`: the IC50 was more than 1 µM in the experiment on MT4 and 0.33 µM in the experiment with CEM-SS. Besides, in experiment [1], the CC50 was more than 1 µM.

Turning to `Cc1c(Sc2ccccc2)n(COCCBr)c(=O)[nH]c1=O`, the IC50 worked out at 2.8 µM with MT4 and 0.76 µM in the experiment with CEM-SS. The compound further gave a CC50 in experiment [1] of more than 1 µM.

Regarding `CCc1c(Sc2ccccc2)n(C/C=C/c2cc3ccccc3o2)c(=O)[nH]c1=O`, the results for the IC50 with MT4 and with CEM-SS were more than 1 µM and 0.038 µM, respectively. The compound further displayed a CC50 in experiment [1] of more than 1 µM.

Regarding `Cc1c(Sc2ccccc2)n(COCCN(c2ccccc2)c2ccccc2)c(=O)[nH]c1=O`, the IC50 is more than 10 µM in the experiment on MT4 and 8.75 µM in the experiment on CEM-SS. Moreover, in experiment [1], the CC50 was more than 1 µM.

In the case of `Cc1c(Sc2ccccc2)n(COCCSc2ccccc2)c(=O)[nH]c1=O`, the CC50 in experiment [1] is more than 1 µM. The IC50 in the experiment on CEM-SS is more than 1 µM.

With `Cc1c(Sc2ccccc2)n(C/C=C/c2cccnc2)c(=O)[nH]c1=O`, the concentration for half-maximal inhibition (IC50) in the experiment with MT4 was determined as 0.1 µM; with CEM-SS, 0.15 µM. The same compound registered a CC50 in experiment [1] of more than 1 µM.

With `Cc1c(Sc2ccccn2)n(COCCSc2ccccn2)c(=O)[nH]c1=O`, the IC50 in the experiment on MT4 was 8 µM; with CEM-SS it was 0.44 µM. Also, the CC50 in experiment [1] is more than 1 µM.

`Cc1c(Sc2ccccn2)n(COCCSc2ccccc2)c(=O)[nH]c1=O`: the IC50 in the experiment on MT4 is more than 1 µM; in the experiment with CEM-SS it was 1 µM. In addition, in experiment [1], the CC50 is more than 1 µM.

As for `Cc1c(Sc2ccccc2)n(COCCO)c(=O)[nH]c1=O` [HEPT], the figures for the IC50 in the experiment on MT4 and in the experiment with CEM-SS were 11 µM and 2 µM, respectively. For the same compound, the CC50 in experiment [1] was more than 1 µM.

What is called IC50 is the concentration that gives 50% inhibition. A high value points to weaker potency in that assay. Broadly, the CC50 is the concentration giving 50% cytotoxicity. A high value points to lower toxicity to the cells.
